Measured values as given in ChEMBL document CHEMBL4680221, “Discovery of pyrazole derivatives as cellular active inhibitors of histone lysine specific demethylase 5B (KDM5B/JARID1B)” (Eur J Med Chem, 2020).
Active and inactive are the calls of the source. The calls are words filed in the database; no cut-off is given here.

How the values were obtained:
[1] = molecular target: T1, Lysine-specific demethylase 5B (Homo sapiens, UniProt Q9UGL1); experiment: Inhibition of recombinant human N-terminal FLAG-tagged KDM5B expressed in Sf9 insect cells using biotin-H3K4me as substrate by ALPHA
T1 sequence (Q9UGL1 whole entry): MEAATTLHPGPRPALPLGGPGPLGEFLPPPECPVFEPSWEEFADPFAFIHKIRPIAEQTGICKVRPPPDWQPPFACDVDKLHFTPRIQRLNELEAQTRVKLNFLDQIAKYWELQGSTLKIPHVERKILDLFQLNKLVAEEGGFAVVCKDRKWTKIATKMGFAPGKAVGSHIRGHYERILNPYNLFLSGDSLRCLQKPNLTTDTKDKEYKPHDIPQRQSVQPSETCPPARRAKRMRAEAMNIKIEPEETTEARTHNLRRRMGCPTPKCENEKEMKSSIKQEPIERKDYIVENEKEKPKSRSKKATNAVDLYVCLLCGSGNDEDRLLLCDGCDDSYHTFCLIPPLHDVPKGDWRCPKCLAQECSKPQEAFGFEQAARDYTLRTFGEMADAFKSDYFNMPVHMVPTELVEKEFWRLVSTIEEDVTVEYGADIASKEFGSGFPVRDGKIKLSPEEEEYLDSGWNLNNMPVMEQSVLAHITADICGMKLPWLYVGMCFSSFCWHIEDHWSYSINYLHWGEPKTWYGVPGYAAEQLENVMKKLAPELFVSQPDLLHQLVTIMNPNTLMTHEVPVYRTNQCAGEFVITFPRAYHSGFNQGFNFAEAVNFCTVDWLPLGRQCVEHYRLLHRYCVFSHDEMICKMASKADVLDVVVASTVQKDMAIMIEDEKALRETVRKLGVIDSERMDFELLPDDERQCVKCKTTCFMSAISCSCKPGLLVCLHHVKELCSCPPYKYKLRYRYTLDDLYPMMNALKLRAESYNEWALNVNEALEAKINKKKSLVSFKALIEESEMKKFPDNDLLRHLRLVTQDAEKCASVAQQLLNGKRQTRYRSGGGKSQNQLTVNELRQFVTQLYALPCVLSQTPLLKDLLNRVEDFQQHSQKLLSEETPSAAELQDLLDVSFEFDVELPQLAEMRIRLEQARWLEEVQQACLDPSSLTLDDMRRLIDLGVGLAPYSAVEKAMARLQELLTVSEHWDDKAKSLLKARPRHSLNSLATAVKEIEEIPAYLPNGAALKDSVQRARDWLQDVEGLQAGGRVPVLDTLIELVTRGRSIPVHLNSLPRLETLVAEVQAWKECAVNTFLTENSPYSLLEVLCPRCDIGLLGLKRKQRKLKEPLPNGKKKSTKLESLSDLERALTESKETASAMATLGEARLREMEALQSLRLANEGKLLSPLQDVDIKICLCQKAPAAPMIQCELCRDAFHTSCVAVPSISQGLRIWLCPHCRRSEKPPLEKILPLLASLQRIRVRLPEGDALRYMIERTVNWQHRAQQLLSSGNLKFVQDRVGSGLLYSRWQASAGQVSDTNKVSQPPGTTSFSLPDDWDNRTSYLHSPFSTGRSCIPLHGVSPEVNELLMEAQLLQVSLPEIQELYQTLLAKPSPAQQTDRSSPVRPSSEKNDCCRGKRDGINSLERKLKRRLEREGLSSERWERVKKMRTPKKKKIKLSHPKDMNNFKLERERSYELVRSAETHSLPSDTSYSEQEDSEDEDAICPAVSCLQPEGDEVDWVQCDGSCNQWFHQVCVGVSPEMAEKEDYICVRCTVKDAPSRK
Summary of the method: (§1)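 ALPHA demethylase assay. Recombinant KDM5B (4 nM) was preincubated with compound, then biotin-H3K4me3 peptide (64 nM) was added. Buffer: 10 μM α-KG, 100 μM ascorbate, 50 μM (NH4)2Fe(SO4)2, 50 mM HEPES pH 7.5, 0.01% Tween 20, 0.1% BSA. Read-out used streptavidin donor and H3K4me1-2 antibody acceptor beads. Data were normalized to blank control and IC50 fitted.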

[2] = molecular target: T1, Lysine-specific demethylase 5B; experiment: Inhibition of recombinant human N-terminal FLAG-tagged KDM5B expressed in Sf9 insect cells at 10 uM using biotin-H3K4me as substrate by ALPHA relative to control; summary of the method: as §1
[3] = molecular target: T1, Lysine-specific demethylase 5B; experiment: Inhibition of KDM5B in human MKN-45 cells assessed as protein stabilization at 0.5 to 30 uM measured after 1 hr by cellular thermal shift assay; assay type: cell-based; conditions: dose 0.5-30 µM
Summary of the method: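 MKN45 cells (5×10^5) were treated with compound or DMSO for 1 h, washed in PBS and resuspended in PBS with protease inhibitors. Cells were heated at 46 °C for 3 min, then freeze-thawed three times in liquid nitrogen. KDM5B in the supernatant was measured by western blot with GAPDH control. Repeated three times.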

[4] = molecular target: T1, Lysine-specific demethylase 5B; experiment: Inhibition of KDM5B in human MKN-45 cells assessed as increase in H3K4me2 accumulation at 20 uM measured after 5 days by Hoechst 33342 staining based immunofluorescence assay; assay type: cell-based; conditions: time 5.0 day
Summary of the method: (§2)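 MKN45 cells were seeded and left 24 h, then treated for 5 days. Cells were fixed in 4% paraformaldehyde, permeabilised with 0.1% Triton X-100 for 20 min and blocked with 5% BSA for 1 h. H3K4me2 or H3K4me3 primary antibody was applied at 4°C overnight, followed by Alexa Fluor 488 secondary and Hoechst 33342 (5 µg/mL) nuclear stain. Signal was quantified by high content imaging; three independent experiments.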

[5] = molecular target: T1, Lysine-specific demethylase 5B; experiment: Inhibition of KDM5B in human MKN-45 cells assessed as increase in H3K4me3 accumulation at 20 uM measured after 5 days by Hoechst 33342 staining based immunofluorescence assay; assay type: cell-based; conditions: time 5.0 day; summary of the method: as §2
[6] = molecular target: T1, Lysine-specific demethylase 5B; experiment: Inhibition of KDM5B in human MKN-45 cells assessed as increase in H3K4me2 accumulation at 20 uM measured after 5 days by Western blot analysis; assay type: cell-based; conditions: time 5.0 day
Summary of the method: (§3)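 MKN45 cells were treated for 5 days and lysed in RIPA buffer. About 30 µg protein was run on 10% SDS-PAGE and transferred to 0.2 µm nitrocellulose, then blocked with 5% milk in PBS for 2 h. Blots were probed for histone methylation marks with histone 3 as loading control and detected by ECL.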

[7] = molecular target: T1, Lysine-specific demethylase 5B; experiment: Inhibition of KDM5B in human MKN-45 cells assessed as increase in H3K4me3 accumulation at 20 uM measured after 5 days by Western blot analysis; assay type: cell-based; conditions: time 5.0 day; summary of the method: as §3
[8] = molecular target: T1, Lysine-specific demethylase 5B; experiment: Inhibition of KDM5B in human MKN-45 cells assessed as increase in H3K4me1 accumulation at 20 uM measured after 5 days by Western blot analysis; assay type: cell-based; conditions: time 5.0 day; summary of the method: as §3
[9] = tested on: MKN-45; experiment: Inhibition of KDM4 in human MKN-45 cells assessed as increase in H3K9me2 accumulation at 20 uM measured after 5 days by Western blot analysis; assay type: cell-based; conditions: time 5.0 day; summary of the method: as §3
[10] = tested on: MKN-45; experiment: Inhibition of KDM4 in human MKN-45 cells assessed as increase in H3K9me3 accumulation at 20 uM measured after 5 days by Western blot analysis; assay type: cell-based; conditions: time 5.0 day; summary of the method: as §3
[11] = tested on: MKN-45; experiment: Inhibition of KDM6 in human MKN-45 cells assessed as increase in H3K27me2 accumulation at 20 uM measured after 5 days by Western blot analysis; assay type: cell-based; conditions: time 5.0 day; summary of the method: as §3
[12] = tested on: MKN-45; experiment: Antiproliferative activity against human MKN-45 cells assessed as reduction in cell proliferation measured after 4 days by MTS assay relative to control; assay type: functional; design: scale not given: the % may be the effect or the level left; conditions: time 4 day
Summary of the method: (§4)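 MKN45 cells were seeded at 3×10^3 cells per well and treated for 4 or 6 days, as indicated. Proliferation was read by MTS assay and IC50 derived. Three independent experiments, mean ± SD.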

[13] = tested on: MKN-45; experiment: Antiproliferative activity against human MKN-45 cells assessed as reduction in cell proliferation measured after 6 days by MTS assay relative to control; assay type: functional; design: scale not given: the % may be the effect or the level left; conditions: time 6 day; summary of the method: as §4
[14] = tested on: MKN-45; experiment: Antimigratory activity in human MKN-45 cells at 20 uM measured up to 48 hrs by wound healing assay; assay type: functional, cell-based; conditions: time hrs <=48
Summary of the method: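 MKN45 cells were grown to confluence in 24 h, then scratched with a pipette tip and washed with PBS. Medium was changed to fresh medium with 2% FBS plus compound. The wound was photographed by microscope at 0, 6, 12, 24 and 48 h. Three independent experiments.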

[15] = tested on: MKN-45; experiment: Antimigratory activity in human MKN-45 cells at 20 uM measured after 24 hrs by transwell assay; assay type: functional, cell-based
[16] = tested on: MKN-45; experiment: Antiproliferative activity against human MKN-45 cells assessed as reduction in cell proliferation measured after 4 days by MTS assay; assay type: functional, cell-based; conditions: MKN-45, 96 h; summary of the method: as §4
[17] = tested on: MKN-45; experiment: Antiproliferative activity against human MKN-45 cells assessed as reduction in cell proliferation measured after 6 days by MTS assay; assay type: functional, cell-based; conditions: MKN-45, 144 h; summary of the method: as §4
[18] = Cytotoxicity against human GES1 cells assessed as reduction in cell proliferation at 100 uM by MTS assay relative to control; assay type: cell-based; conditions: read-out: Activity
Summary of the method: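 Normal human gastric epithelial GES-1 cells, seeded at 3×10^3 cells per well and exposed to 100 μM. Antiproliferation rate was read by MTS assay.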

| Compound | IC50 [1] | inhibition [2] | also measured |
| --- | --- | --- | --- |
| CC(C)c1ccc(-c2nn(-c3ccccc3)cc2C(=O)NCCN2CCOCC2)cc1 | > 10 µM | -5.81% |  |
| Cc1cncc(C(=O)NCCN2CCOCC2)c1 | > 10 µM | 33.6% |  |
| O=C(NCC1(N2CCOCC2)CCCCC1)c1cn(-c2ccccc2)nc1-c1ccccc1 | > 10 µM | -1.95% |  |
| CC(C)N(CCNC(=O)c1cn(-c2ccccc2)nc1-c1ccccc1)C(C)C | 2.24 µM | 67% |  |
| COC(=O)CCNC(=O)c1cn(-c2ccc(C)cc2)nc1-c1ccccc1 | 0.251 µM | 82.1% |  |
| Cc1ccc(-n2cc(C(=O)NCC(C)(C)N3CCOCC3)c(-c3ccccc3)n2)cc1 | 0.191 µM | 82.4% |  |
| COc1ccc(-n2cc(C(=O)NCCN3CCOCC3)c(-c3ccccc3)n2)cc1 | 0.108 µM | 93% |  |
| O=C(c1cn(-c2ccccc2)nc1-c1ccccc1)N1CCN(CCN2CCCC2)CC1 | 0.232 µM | 86.6% |  |
| CCc1ccc(-c2nn(-c3ccccc3)cc2C(=O)NCCN2CCOCC2)cc1 | 1.35 µM | 45.3% |  |
| CCc1ccc(-n2cc(C(=O)NCCN3CCOCC3)c(-c3ccccc3)n2)cc1 | > 10 µM | 20% |  |
| Cc1n[nH]cc1C(=O)NCCN1CCOCC1 | > 10 µM | 21.5% |  |
| Cc1ccc(NC(=O)c2cn(-c3ccc(C)cc3)nc2-c2ccccc2)cc1 | 0.323 µM | 79.5% |  |
| Cc1ccc(-c2nn(-c3ccc(C)cc3)cc2C(=O)N2CCN(CCN3CCCC3)CC2)cc1 | 0.851 µM | 76.5% |  |
| O=C(NCCN1CCOCC1)c1cn(-c2ccccc2)nc1-c1ccccc1 | 0.31 µM | 76.4% |  |
| Cc1cccc(-n2cc(C(=O)NCCN3CCOCC3)c(-c3ccccc3)n2)c1 | > 10 µM | 20.9% |  |
| COc1ccccc1-n1cc(C(=O)NCC(C)(C)N2CCOCC2)c(-c2ccccc2)n1 | 0.0932 µM | 92.3% |  |
| Cc1ccccc1-n1cc(C(=O)NCCN2CCOCC2)c(-c2ccccc2)n1 | > 10 µM | -7.78% |  |
| Cc1ccc(-n2cc(C(=O)NCCN3CCOCC3)c(-c3ccccc3)n2)cc1 | 0.851 µM | 66.8% |  |

| Compound | IC50 [1] | inhibition [2] | also measured |
| --- | --- | --- | --- |
| CC(C)c1ccc(-n2cc(C(=O)NCCN3CCOCC3)c(-c3ccccc3)n2)cc1 | > 10 µM | 14.8% |  |
| CC(C)(CNC(=O)c1cn(-c2ccccc2)nc1-c1ccccc1)N1CCN(c2ccccc2)CC1 | 0.2 µM | 92.3% |  |
| O=C(NCCN1CCOCC1)c1c[nH]nc1-c1ccccc1 | 5.39 µM | 75.7% |  |
| COc1ccc(-n2nc(-c3ccccc3)nc2C(=O)NCC(C)(C)N2CCOCC2)cc1 | > 10 µM | 28% | inhibition [3]: inactive; inhibition [4]: inactive; inhibition [5]: inactive; inhibition [6]: inactive; inhibition [7]: inactive; inhibition [8]: inactive; inhibition [9]: inactive; inhibition [10]: inactive; inhibition [11]: inactive; Activity [12]: 10.32%; Activity [13]: 13.24%; Activity [14]: inactive; Activity [15]: inactive |
| CC(C)c1c(-c2ccccc2)[nH]c2c(C#N)cnn2c1=O | 0.0105 µM |  | IC50 [16]: 30.3 µM; IC50 [17]: 23.8 µM; inhibition at 100 µM [18]: < 10%; Activity [14]: Active; Activity [15]: Active |
| O=C(NCCN1CCOCC1)c1cn(-c2ccccc2)nc1-c1ccc(Cl)cc1 | 0.572 µM | 72% |  |
| O=C(NCCN1CCOCC1)c1cn(-c2ccccc2)nc1-c1ccncc1 | 0.237 µM | 81.3% |  |
| O=C(NCCN1CCOCC1)c1cn(-c2ccc(Cl)cc2)nc1-c1ccccc1 | > 10 µM | 8.69% |  |
| COc1ccc(-n2cc(C(=O)N3CCN(CCN4CCCC4)CC3)c(-c3ccccc3)n2)cc1 | > 10 µM | 17.2% |  |
| COc1ccc(-c2nn(-c3ccccc3)cc2C(=O)NCCN2CCOCC2)cc1 | 0.238 µM | 82.3% |  |
| Cc1ccc(-n2cc(C(=O)N3CCN(CCN4CCCC4)CC3)c(-c3ccccc3)n2)cc1 | 0.073 µM | 94.2% |  |
| O=C(NCCN1CCOCC1)c1cn(-c2ccccc2)nc1-c1cccs1 | 0.335 µM | 75.4% |  |
| Cc1ccccc1-c1nn(-c2ccccc2)cc1C(=O)NCCN1CCOCC1 | > 10 µM | 9.25% |  |
| CC(C)(CNC(=O)c1cn(-c2ccc(Cl)cc2)nc1-c1ccccc1)N1CCOCC1 | 0.541 µM | 62% |  |
| C#CCNC(=O)c1cn(-c2ccccc2)nc1-c1ccccc1 | 0.348 µM | 84.6% |  |
| Cc1ccc(-n2nc(-c3ccccc3)nc2C(=O)NCC(C)(C)N2CCOCC2)cc1 | > 10 µM | 28.9% |  |
| O=C(NCCN1CCOCC1)c1cncc(-c2ccccc2)c1 | > 10 µM | 42.5% |  |
